CHT allo act: allosterically activates the human high affinity choline transporter | actives 0.49% (n = 310,000) | CHT-expressing cells, membrane potential dye, choline EC20; hits give high values; LV-AA mutant CHT in HEK293 cells | B-score at 10 µM | Q9GZV3;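 active = initial fluorescence not abnormally high and integrated response B-score, plate-corrected, over 3 SD above library mean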
pCIP destab: lowers stability of the mouse p/CIP coactivator protein; actives 0.01% (n = 290,000); decrease of EGFP signal, % at 10 µM; F442A p/CIP-EGFP cells, EGFP fluorescence, 16 h;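 active = EGFP signal decrease of at least 30% at 10 µM or well 3 SD below plate mean, unless failing retest; inactive = the rest, including hits failing retest or dose response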
CHT block: inhibits the human high affinity choline transporter. CHT-expressing cells, membrane potential dye, choline response; hits give low values. actives 0.86% (n = 310,000). Q9GZV3. B-score at 10 µM;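 active = B-score over 3 SD under the library average, and starting fluorescence ratio not unusually high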;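 note: choline stimulus applied at its EC90 after an EC20 pre-addition; B-score computed on integrated fluorescence ratio after choline addition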
GPR7 antag: human neuropeptides B/W receptor 1 antagonism; actives 1.1% (n = 290,000); inhibition, % at 4.4 µM; GPR7-expressing cells, fluorescence antagonist assay; in the data active = inhibition above about 16%, passing the limit was not always enough;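 note: cells stimulated with the agonist NPW; 0% = agonist with vehicle and 100% = vehicle without agonist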
DSG3 Ab inh: inhibitors of pemphigus antibody binding to human desmoglein-3. P32926. DSG3-coupled beads, scFv-anti-DSG3-GFP binding, flow cytometry; hits give low values. binding (percent of control), % at 10 µM. actives 0.48% (n = 310,000);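 active = binding more than 3 SD below its plate's average and above zero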;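 note: hits lower antibody fragment binding to DSG3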
T cell HTS: T cell immune modulation candidate. 2C CD8+ T cell-vesicle binding, flow cytometry; hits give low values. response (vesicle binding), % at 7 µM. actives 0.068% (n = 330,000). AID 2052;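 active = response, share of CD8 T cells binding vesicles, and their 90th percentile fluorescence all below set limits, cut at about 80% in these data, passing the limit was not always enough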;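 note: values below 100% mean blocked vesicle binding to the CD8+ T cells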
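Read-out – percent CD8+ FL2 mean versus row control · System – murine 2C transgenic CD8+ T lymphocytes · Times – 1.5 h cell–vesicle binding at 37 °C, then 20 min icy labelling · Control set – naked vesicles low, QL9 vesicles with vehicle high · Detection – cytometric PE anti-B7-1 and Alexa647 anti-CD8 signals after 1% paraformaldehyde fixation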
CHT inh conf: confirmation of human choline transporter CHT inhibitors; actives 70% (n = 2,400); shares compounds with CHT block; CHT activity remaining % of control (hits give low values), % at 10 µM; CHT-expressing cells, choline membrane potential dye; LV-to-AA substituted CHT, HEK293 cells;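 active = choline transporter activity left, mean of duplicates at 10 µM, below buffer-only control mean minus 3 SD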;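 note: depolarization triggered by choline at its EC90 following an EC20 pre-addition; 0% = hemicholinium-3 full block and 100% = buffer-only control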
HEK293 MPD ctr: activity in parental HEK293 cells lacking CHT; shares compounds with CHT block; membrane potential dye, choline response; active = decrease or increase beyond buffer ±3SD; membrane potential ratio readout (active if shifted either direction beyond buffer ±3SD; no single direction) at 10 µM; actives 4% (n = 2,400); AID 493222;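 note: parental cells lack the transporter so any hit is non-specific; ratio is peak minus trough fluorescence over baseline after EC90 choline challenge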
* = called active by the depositor. The list is not random: actives were taken first. Their share in the collection is about 2.3%.

Screening O=C(O)CC(c1ccccc1)c1ccc2c(c1)OCO2 (centres undefined) returned DSG3 Ab inh 103.
CCOC(=O)/C(C(=Nc1ccccc1)Nc1ccccc1)=C(\C)O was read as CHT allo act inactive, pCIP destab 4, CHT block inactive, GPR7 antag -11, DSG3 Ab inh 104 and T cell HTS 244.
CN(CCOC(=O)c1ccc2c(c1)OCCO2)C(C)(C)C was read as CHT allo act inactive, pCIP destab -45, CHT block inactive, GPR7 antag -5, DSG3 Ab inh 101 and T cell HTS 152.
`CCN(CC)C(=O)C(C)OC(=O)COc1ccc(Cl)cc1C` (centres undefined) gave CHT allo act inactive, pCIP destab -8, CHT block inactive, GPR7 antag -6, DSG3 Ab inh 102, T cell HTS 184, CHT inh conf inactive and HEK293 MPD ctr inactive.
Screening O=[N+]([O-])c1cc(NS(=O)(=O)c2ccc(Cl)nc2)ccc1Cl returned CHT allo act inactive, CHT block -6.2*, DSG3 Ab inh 111, T cell HTS 465, CHT inh conf 42%* and HEK293 MPD ctr inactive.
`CCn1c(SCC(=O)NCC(=O)Nc2ccc(F)cc2)nnc1-c1cccs1` gave CHT allo act inactive, pCIP destab -7, CHT block -6*, GPR7 antag 1, DSG3 Ab inh 101, T cell HTS 481, CHT inh conf inactive and HEK293 MPD ctr inactive.
For CCCCNc1ncnc2c1cnn2-c1ccccc1 the results were CHT allo act inactive, pCIP destab -7, CHT block -5.4*, GPR7 antag 10, DSG3 Ab inh 103, T cell HTS 261, CHT inh conf inactive and HEK293 MPD ctr inactive.
Screening CCNc1cc(Cl)nc(SC)n1 returned CHT allo act inactive, pCIP destab -4, CHT block -14*, GPR7 antag -3, T cell HTS 226, CHT inh conf -6.5%* and HEK293 MPD ctr inactive.
`COc1ccc(-c2csc3ncnc(N4CCN(CCO)CC4)c23)cc1` gave CHT allo act inactive, pCIP destab 0, CHT block -7.9*, GPR7 antag 6, DSG3 Ab inh 95, T cell HTS 306, CHT inh conf 42%* and HEK293 MPD ctr inactive.
For Cc1cc(C(=O)OCC(=O)NC2(C#N)CCCCC2)c(C)o1 the results were DSG3 Ab inh 116 and T cell HTS 325.
For COc1ccc(C(CNC(=O)c2ccc(C)c(S(=O)(=O)N3CCOCC3)c2)N2CCCC2)cc1 (centres undefined) the results were DSG3 Ab inh 149.
Screening CCC(=NC(C)c1ccccc1)c1c(O)n(C)c(=O)n(C)c1=O (centres undefined) returned CHT allo act inactive, pCIP destab -17, CHT block -7.5*, GPR7 antag 0, DSG3 Ab inh 102, T cell HTS 671, CHT inh conf 51%* and HEK293 MPD ctr inactive.
For COc1cccc(/C=N/NC(=O)C(=O)NCc2cccnc2)c1O the results were CHT allo act inactive, pCIP destab -2, CHT block inactive, GPR7 antag -6, DSG3 Ab inh 85 and T cell HTS 257.
For CCCCCCn1c(N(CC)CC)nc2c1c(=O)[nH]c(=O)n2C the results were CHT allo act inactive, pCIP destab -8, CHT block -6.4*, GPR7 antag 1, DSG3 Ab inh 102, T cell HTS 308, CHT inh conf inactive and HEK293 MPD ctr inactive.
`CCCCN1CC(COCc2ccccc2)Oc2cccc(Oc3cc(C)c(C)c(C)c3)c2S1(=O)=O` (centres undefined) gave DSG3 Ab inh 94.
Screening COc1ccc(C(=O)CC(=O)c2ccc(C(C)(C)C)cc2)cc1 returned DSG3 Ab inh 101.
`Cc1cccc(NC2=C(NCCO)C(=O)c3ccccc3C2=O)c1` gave CHT allo act inactive, pCIP destab 2, CHT block -7.7*, GPR7 antag 5, DSG3 Ab inh 102, T cell HTS 341, CHT inh conf 45%* and HEK293 MPD ctr 2.5*.
`O=C(NC1CCCCC1)c1ccc(COc2ccccc2)o1` gave CHT allo act inactive, CHT block inactive, DSG3 Ab inh 109 and T cell HTS 661.
`N#CC1=C(N)C2=C(N3CCCCC3)CCCC2C1(C#N)C#N` (centres undefined) gave CHT allo act inactive, pCIP destab -6, CHT block inactive, GPR7 antag -7, DSG3 Ab inh 111 and T cell HTS 390.
`CC(/C=C1\SC(=S)N(C(C(=O)O)c2ccccc2)C1=O)=C\c1ccccc1` (centres undefined) gave CHT allo act inactive, pCIP destab -9, CHT block inactive, GPR7 antag -9, DSG3 Ab inh 91, T cell HTS 412, CHT inh conf 46%* and HEK293 MPD ctr inactive.
For CCCOc1ccc(C(=O)NNC(=S)NC(=O)c2ccco2)cc1 the results were CHT allo act inactive, pCIP destab -8, CHT block -7.9*, GPR7 antag 14, DSG3 Ab inh 113, T cell HTS 399, CHT inh conf 54%* and HEK293 MPD ctr inactive.
For CCCS(=O)(=O)N1CCN(Cc2ccco2)CC1 the results were CHT allo act inactive, pCIP destab -18, CHT block -6.7*, GPR7 antag -7, DSG3 Ab inh 116, T cell HTS 399, CHT inh conf inactive and HEK293 MPD ctr inactive.
CCOc1ccc(C(CC(=O)O)NC(=O)c2sc3ccccc3c2Cl)cc1 (centres undefined) was read as CHT allo act inactive, pCIP destab -1, CHT block inactive, GPR7 antag 6, DSG3 Ab inh 113 and T cell HTS 247.
For COC(=O)CCC(=O)OC1(C)C(=O)C=C2C=C(C3CC3)N(CC3CC3)C=C2C1=O (centres undefined) the results were CHT allo act inactive, pCIP destab -5, CHT block inactive, DSG3 Ab inh 103 and T cell HTS 231.
CCN1CCN(C(=O)C2=CC(c3ccc(C)cc3)=NS(=O)(=O)N2C)CC1 was read as CHT allo act inactive, pCIP destab 0, CHT block -6.6*, GPR7 antag -2, DSG3 Ab inh 93, T cell HTS 785, CHT inh conf inactive and HEK293 MPD ctr inactive.

High-throughput results as filed in PubChem.
